Measurements taken from article PMC11886927 (Nature, 2025).
“Also recorded” adds a separate entry of the source.

Assays:
BA production = assay: Endogenously produced BA levels in faeces, liver and serum of supplemented mice; assay type: in vivo, mouse; details: daily for 14 days
Procedure, shortened: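 Mice (WT, Nr1h4−/−, SPF, ABX) were dosed by daily oral gavage with deuterated or unlabelled conjugate (DMSO stock diluted in corn oil), 50 mg kg−1 day−1, 100 µl, for 14 days. Controls got DMSO plus corn oil. Faeces, liver and serum BAs were measured by HPLC-HRMS. Serum was extracted with 4 volumes methanol, sonicated 1 min, stirred 10 min, and spun 5,000g for 5 min. Groups were compared by Welch-corrected two-sided t-test.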

FXR = details: cited from earlier work
[1] = biological target: T1, full-length human FXR protein (Homo sapiens, UniProt Q96RI1); assay: DiscoverX cell-based protein–protein interaction assay on FXR, antagonist mode; details: for FXR antagonistic activity against GW4604-mediated activation (in words): tested range of concentrations
T1 sequence (Q96RI1 1-486): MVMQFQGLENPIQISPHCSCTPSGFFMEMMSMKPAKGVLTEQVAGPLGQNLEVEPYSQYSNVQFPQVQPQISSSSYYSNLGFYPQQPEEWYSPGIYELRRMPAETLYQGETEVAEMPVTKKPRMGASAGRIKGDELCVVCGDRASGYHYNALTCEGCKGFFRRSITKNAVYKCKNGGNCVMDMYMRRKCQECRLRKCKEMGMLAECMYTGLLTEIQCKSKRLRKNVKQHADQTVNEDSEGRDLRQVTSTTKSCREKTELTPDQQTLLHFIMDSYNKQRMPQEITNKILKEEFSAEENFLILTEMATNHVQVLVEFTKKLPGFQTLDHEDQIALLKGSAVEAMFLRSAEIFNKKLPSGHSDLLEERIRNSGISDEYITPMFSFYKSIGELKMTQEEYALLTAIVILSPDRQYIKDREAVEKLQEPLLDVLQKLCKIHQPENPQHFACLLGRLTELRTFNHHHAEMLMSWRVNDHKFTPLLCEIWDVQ

[2] = biological target: T2, recombinant human VNN1 (ΔN490aa truncated) (Homo sapiens, UniProt O95497); assay: VNN1 in vitro assay with pantetheine derivatives; assay type: biochemical; details: 0.01 μM VNN1, 37 °C, 15 min, pantothenic acid formation, n = 3, mean ± s.d.
T2 sequence (O95497 22-490 limits assumed): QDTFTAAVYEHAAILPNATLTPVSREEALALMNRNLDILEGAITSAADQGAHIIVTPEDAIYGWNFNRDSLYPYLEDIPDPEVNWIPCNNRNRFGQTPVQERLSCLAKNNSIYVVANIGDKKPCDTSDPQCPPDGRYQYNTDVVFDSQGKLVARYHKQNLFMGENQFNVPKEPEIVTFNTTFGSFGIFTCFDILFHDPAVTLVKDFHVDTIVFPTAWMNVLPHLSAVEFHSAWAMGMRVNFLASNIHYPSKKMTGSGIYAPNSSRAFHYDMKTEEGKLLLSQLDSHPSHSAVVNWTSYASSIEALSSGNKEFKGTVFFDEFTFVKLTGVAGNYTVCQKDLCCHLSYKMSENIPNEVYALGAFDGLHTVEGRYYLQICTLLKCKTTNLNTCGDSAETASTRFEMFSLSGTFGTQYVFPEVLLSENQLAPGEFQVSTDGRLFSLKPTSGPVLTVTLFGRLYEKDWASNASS
Procedure, shortened: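 Recombinant human ΔN490aa VNN1 (C-terminal His tag, in PBS pH 7.0) was mixed 1:1 with substrate (pantetheine or cholic acid–pantetheine derivative) in PBS pH 7.0. Final enzyme was 0.01 µM and final substrate 20–640 µM. Reactions ran 15 min at 37 °C and were quenched with methanol. Pantothenic acid was quantified by HPLC-HRMS (ESI+, m/z 220.1180) against a calcium pantothenate standard curve. Initial velocities were fitted to saturation kinetics; three independent assays used the same enzyme batch.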

[3] = biological target: T1, full-length human FXR protein; assay: DiscoverX cell-based protein–protein interaction assay on FXR, agonist mode; details: any of the tested concentrations
Procedure, shortened: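 CHO-K1 cells (mycoplasma-negative, not authenticated) expressing full-length human FXR with an SRC-derived co-activator peptide fusion. Cells were grown in charcoal-dextran-filtered serum, then given 5X sample for 3–16 h at 37 °C or room temperature. Signal came from PathHunter chemiluminescent detection (1 h, room temperature). Activity (%) was set against vehicle RLU and GW4064 maximum, with duplicates at each concentration.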

C[C@H](CCC(=O)O)[C@H]1CC[C@H]2[C@@H]3[C@H](O)C[C@@H]4C[C@H](O)CC[C@]4(C)[C@H]3CC[C@]12C [CDCA, chenodeoxycholic acid]
BA levels in the liver and serum of WT and Nr1h4^−/− mice (BA production): not significantly affected

C[C@H](CCC(=O)NCCS(=O)(=O)O)[C@H]1CC[C@H]2[C@@H]3[C@@H](O)[C@@H](O)[C@@H]4C[C@H](O)CC[C@]4(C)[C@H]3CC[C@]12C [TβMCA, Tauro-β-muricholic acid]
FXR antagonism as previously reported (FXR): weak, mouse-specific FXR antagonist | FXR antagonistic activity against GW4604-mediated activation (in words) [1]: did not show FXR antagonistic effects; also recorded: inactive

CC(C)(CO)[C@@H](O)C(=O)NCCC(=O)NCCS [pantetheine]
Vmax, hydrolysis by VNN1 [2]: 2.13 ± 0.37 min⁻¹

CSCCNC(=O)CC[C@@H](C)[C@H]1CC[C@H]2[C@@H]3[C@@H](O)[C@@H](O)[C@@H]4C[C@H](O)CC[C@]4(C)[C@H]3CC[C@]12C [βMCA–MCY]
FXR agonist activity (in words) [3]: no FXR agonistic effects | IC50 ([1]; read-out: IC50, antagonistic activity against GW4604-mediated activation of FXR, agonist challenge GW4064 0.37 μM (EC80), CHO-K1 cells, duplicate): 104 µM | FXR antagonistic activity against GW4604-mediated activation (in words) [1]: strong FXR antagonistic effects
